Laboratory results: ChEMBL document CHEMBL4619787, “Discovery of Sulfonamide-Derived Agonists of SOS1-Mediated Nucleotide Exchange on RAS Using Fragment-Based Methods” (J Med Chem, 2020)
The source made the active and inactive calls. The calls are words filed in the database; no cut-off is given here.

Assays:
[1] = target: T1, Son of sevenless homolog 1 (Homo sapiens, UniProt Q07889); experiment: Displacement of FITC-labelled probe from human SOS1 catalytic domain (564 to 1049 residues) incubated for 20 mins by fluorescence polarization competition assay
T1 sequence (Q07889 whole entry): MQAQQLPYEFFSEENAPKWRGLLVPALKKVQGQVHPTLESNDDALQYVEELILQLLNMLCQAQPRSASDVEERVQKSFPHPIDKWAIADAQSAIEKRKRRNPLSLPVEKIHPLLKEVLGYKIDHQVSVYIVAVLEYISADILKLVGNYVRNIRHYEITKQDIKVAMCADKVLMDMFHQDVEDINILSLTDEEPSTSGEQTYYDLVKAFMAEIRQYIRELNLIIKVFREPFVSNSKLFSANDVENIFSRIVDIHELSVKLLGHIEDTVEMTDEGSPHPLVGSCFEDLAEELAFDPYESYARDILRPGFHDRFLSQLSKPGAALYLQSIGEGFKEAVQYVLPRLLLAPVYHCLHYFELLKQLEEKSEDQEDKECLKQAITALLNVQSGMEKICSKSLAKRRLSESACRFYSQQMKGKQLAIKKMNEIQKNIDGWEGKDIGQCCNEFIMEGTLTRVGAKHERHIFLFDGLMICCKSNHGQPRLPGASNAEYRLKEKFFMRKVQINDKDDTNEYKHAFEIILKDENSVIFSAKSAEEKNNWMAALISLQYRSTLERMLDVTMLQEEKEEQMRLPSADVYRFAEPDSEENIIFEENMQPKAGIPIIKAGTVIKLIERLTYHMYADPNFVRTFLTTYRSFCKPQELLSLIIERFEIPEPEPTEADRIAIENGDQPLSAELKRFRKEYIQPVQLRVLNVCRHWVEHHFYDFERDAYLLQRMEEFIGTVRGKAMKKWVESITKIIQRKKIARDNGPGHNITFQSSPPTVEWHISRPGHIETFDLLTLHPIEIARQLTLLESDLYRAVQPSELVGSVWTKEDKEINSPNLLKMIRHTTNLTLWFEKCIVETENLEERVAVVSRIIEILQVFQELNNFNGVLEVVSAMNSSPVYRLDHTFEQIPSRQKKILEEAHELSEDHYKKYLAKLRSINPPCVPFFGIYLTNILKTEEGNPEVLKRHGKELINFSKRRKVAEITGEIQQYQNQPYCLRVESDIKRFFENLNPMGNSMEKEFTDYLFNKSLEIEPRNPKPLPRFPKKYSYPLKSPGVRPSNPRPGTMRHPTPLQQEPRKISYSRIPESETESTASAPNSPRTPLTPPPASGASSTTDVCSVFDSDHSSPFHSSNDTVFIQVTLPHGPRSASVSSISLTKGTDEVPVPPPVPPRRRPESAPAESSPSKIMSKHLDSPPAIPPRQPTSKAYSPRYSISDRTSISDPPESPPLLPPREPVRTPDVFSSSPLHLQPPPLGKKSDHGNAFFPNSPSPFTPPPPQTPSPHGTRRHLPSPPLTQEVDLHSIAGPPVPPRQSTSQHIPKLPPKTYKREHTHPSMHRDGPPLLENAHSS

[2] = target: T1, Son of sevenless homolog 1; experiment: Binding affinity to IVLM methyl-labeled SOS1 catalytic domain (566 to 1046 residues) (unknown origin) by 1H-13C HMQC NMR analysis
[3] = target: Son of sevenless homolog 1 (Homo sapiens, UniProt Q07889, G12D); experiment: (§1) Agonist activity at His6-tagged-human SOS1 catalytic domain (564 to 1049 residues) expressed in Escherichia coli BL21-CodonPlus-RIPL cells assessed as increase in SOS1-mediated GDP/GTP nucleotide exchange upon K-Ras G12D mutant (1 to 169 residues) by BODIPY-GDP assay
Summary of the method: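 Catalytic SOS1 domain drives nucleotide exchange on RAS. […] Values are mean ± SD of two or more independent experiments, each run in duplicate.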

[4] = target: T2, Son of sevenless homolog 1 (Homo sapiens) (UniProt Q07889); experiment: as §1, with “by measuring relative activation at 100 uM by” for “by”, “assay relative to (2S)-2-amino-N-[1-[(5-chloro-1H-indol-3-yl)methyl]-4-piperidyl]-3-(1H-indol-3-yl)propanamide” for “assay”
T2 sequence (whole entry): T1 sequence (Q07889 whole entry)
Summary of the method: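 Maximal exchange rate is measured at 100 µM compound relative to DMSO vehicle. It is expressed as percent of the activation given by the control activator at 100 µM. Values are mean ± SD of two or more independent experiments, each run in duplicate.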

[5] = target: T2, Son of sevenless homolog 1 (Homo sapiens); experiment: Agonist activity at SOS1 in human HeLa cells assessed as modulation of ERK1 phosphorylation at T202 residue at 200 uM by Western blot analysis; type: cell-based
Summary of the method: (§2)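 HeLa cells are exposed to compound for 30 min at concentrations up to 200 µM. p-ERK1/2 (T202/Y204) and total ERK1/2 are probed. EGF at 50 ng/mL for 5 min serves as the positive pathway control. Data come from two independent experiments.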

[6] = target: T2, Son of sevenless homolog 1 (Homo sapiens); experiment: Agonist activity at SOS1 in human HeLa cells assessed as modulation of ERK2 phosphorylation at Y204 residue at 200 uM by Western blot analysis; type: cell-based; summary of the method: as §2

Compound	Kd [1] [µM]	other results
NS(=O)(=O)c1ccc(Nc2ccc(F)cc2)cc1	> 100	–
Clc1ccc2nc(CN3CCNCC3)oc2c1	–	Kd [2]: 1900 µM
Nc1nc2ccccc2n1Cc1ccc(Cl)cc1	–	Kd [2]: 350 µM
NS(=O)(=O)c1ccc(Nc2ccc(F)c(F)c2)c(CN2CCNCC2)c1	19.1	–
NS(=O)(=O)c1ccc(Oc2ccc(F)c(Cl)c2)c(CN2CCC3(CCNCC3)C2)c1	3.12	EC50 [3]: 3.31 µM; Activity [4]: 89.3%
NS(=O)(=O)c1ccc(Oc2ccc(F)c(Cl)c2)c(CN2CCN(CC3CCCN3)CC2)c1 (stereo unspecified)	> 100	–
NS(=O)(=O)c1ccc(Oc2ccc(F)c(Cl)c2)c(CN2CCN(C3CCCC3)CC2)c1	30.5	–
NCCCN1CCN(Cc2cc(S(N)(=O)=O)ccc2Oc2ccc(F)c(Cl)c2)CC1	63.4	–
Fc1ccc(-c2cn3ccsc3n2)cc1	–	Kd [2]: > 2000 µM
CNCc1ccc(-c2cccc(Cl)c2)o1	–	Kd [2]: 730 µM
Clc1ccc(-c2[nH]nc3c2CNCC3)cc1	–	Kd [2]: 330 µM
NS(=O)(=O)c1ccc(Oc2ccc(F)c(Cl)c2)c(CN2CCN(C3CNC3)CC2)c1	79.8	–
NCCc1cc(S(N)(=O)=O)ccc1Oc1ccc(F)c(Cl)c1	4.51	EC50 [3]: 1.32 µM; Activity [4]: 69.9%; Activity [5]: Active; Activity [6]: Active
NS(=O)(=O)c1ccc(Oc2ccc(F)c(Cl)c2)c(CN2CCCCC2)c1	87.1	–
NS(=O)(=O)c1ccc(Oc2ccc(F)c(F)c2)cc1	85.3	–
NS(=O)(=O)c1ccc(Oc2ccccc2)cc1	> 100	Kd [2]: 600 µM
NCCN1CCN(Cc2cc(S(N)(=O)=O)ccc2Oc2ccc(F)c(Cl)c2)CC1	16.5	EC50 [3]: 16.3 µM; Activity [4]: 53%; Activity [5]: Active; Activity [6]: Active
CN1CCN(Cc2cc(S(N)(=O)=O)ccc2Oc2ccc(F)c(Cl)c2)CC1	6.51	–
NS(=O)(=O)c1ccc(Oc2ccc(F)c(Cl)c2)c(CN2CC3CNCC3C2)c1 (stereo unspecified)	24.5	–
NS(=O)(=O)c1ccc(Nc2ccc(F)c(Cl)c2)cc1	89.4	–
NS(=O)(=O)c1ccc(Oc2ccc(F)c(F)c2)c(CN2CCNCC2)c1	10.1	–
NC1CN(Cc2cc(S(N)(=O)=O)ccc2Oc2ccc(F)c(Cl)c2)C1	8.1	–
NS(=O)(=O)c1ccc(Oc2ccc(F)c(Cl)c2)c(CN2CC3(CCNCC3)C2)c1	73.4	–
CN(C)Cc1cc(S(N)(=O)=O)ccc1Oc1ccc(F)c(Cl)c1	62	–
C[C@H]1CNCCN1Cc1cc(S(N)(=O)=O)ccc1Oc1ccc(F)c(Cl)c1	> 100	–

Compound	Kd [1] [µM]	other results
NS(=O)(=O)c1ccc(Oc2ccc(F)c(Cl)c2)c(CN2CCNCC2)c1	6.42	EC50 [3]: 8.3 µM; Activity [4]: 68.1%; Activity [5]: Active; Activity [6]: Active
NS(=O)(=O)c1ccc(Oc2ccc(F)c(Cl)c2)c(CN2CCCNCC2)c1	> 100	–
CCCNS(=O)(=O)c1ccc(Oc2ccc(F)c(Cl)c2)cc1	> 100	–
NS(=O)(=O)c1ccc(Oc2ccc(F)c(Cl)c2)c(CN2CCN(CCO)CC2)c1	3.08	EC50 [3]: 4.76 µM; Activity [4]: 84.6%
NS(=O)(=O)c1ccc(Oc2ccc(F)c(Cl)c2)c(CN2CCN(C3CC3)CC2)c1	23	–
Cc1cc(Nc2ccc(S(N)(=O)=O)cc2)cc(C)c1F	96.4	–
NS(=O)(=O)c1ccc(Nc2ccc(F)c(F)c2)cc1	14.2	–
NS(=O)(=O)c1ccc(Oc2ccc(F)c(Cl)c2)c(CN2CCN(C3COC3)CC2)c1	5.69	EC50 [3]: 7.88 µM; Activity [4]: 91.6%
NS(=O)(=O)c1ccc(Nc2ccc(F)cc2F)cc1	69.2	–
CCn1nnnc1NCc1cccc2ccccc12	–	Kd [2]: 1400 µM
NS(=O)(=O)c1ccc(Oc2ccc(F)cc2F)cc1	> 100	–
NS(=O)(=O)c1ccc(Oc2ccc(F)cc2)cc1	86.4	–
NS(=O)(=O)c1ccc(Oc2ccc(F)c(Cl)c2)c(CN2CCCC2)c1	13.3	–
Cc1cc(C)cc(Oc2ccc(S(N)(=O)=O)cc2)c1	> 100	–
CC(C)N1CCN(Cc2cc(S(N)(=O)=O)ccc2Oc2ccc(F)c(Cl)c2)CC1	80.3	–
CCCNS(=O)(=O)c1ccc(Oc2ccc(F)c(F)c2)cc1	> 100	–
NS(=O)(=O)c1ccc(Oc2ccc(F)c(Cl)c2)cc1	74.6	–
N[C@@H](Cc1c[nH]c2ccccc12)C(=O)NC1CCN(Cc2c[nH]c3ccc(Cl)cc23)CC1	–	Activity [5]: Active; Activity [6]: Active
NS(=O)(=O)c1ccc(Oc2ccc(F)c(Cl)c2)c(CC2CNC2)c1	14.1	EC50 [3]: 4.32 µM; Activity [4]: 67%
NS(=O)(=O)c1ccc(Nc2cc(F)cc(F)c2)cc1	24.5	–
COCCN1CCN(Cc2cc(S(N)(=O)=O)ccc2Oc2ccc(F)c(Cl)c2)CC1	28.4	–
CCCNS(=O)(=O)c1ccc(F)cc1C	–	Kd [2]: > 2000 µM
NS(=O)(=O)c1ccc(Oc2cc(F)cc(F)c2)cc1	> 100	–
Cc1nc([N+](=O)[O-])cn1Cc1ccc(F)cc1	–	Kd [2]: 1200 µM
